Where a SMILES comes first, the peptide text is derived from it. [ ]: non-standard residue; d: D form. The star is where a group is joined. Tyr(Nα,Nα-allyl2) = C=CCN(CC=C)[C@@H](Cc1ccc(O)cc1)C(=O)*; Aib = CC(C)(N)C(=O)O
Assays:
[1] = target: Delta-type opioid receptor (Mus musculus) (UniProt P32300); assay: Opioid receptor delta 1 antagonistic activity was measured by the displacement of DADLE in the mouse vas deferens at tha concentration of 200 nM; assay type: functional
Summary of the method: (§1)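 Mouse vas deferens. Antagonist (nM, as stated on line) incubated with the preparation 15 min before testing. δ agonist [D-Ala2,D-Leu5]enkephalin.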

[2] = target: Kappa-type opioid receptor (Cavia porcellus) (UniProt P41144); assay: Opioid receptor kappa 1 antagonistic activity was measured by the displacement of ethylketazocine in the guinea pig ileum at a concentration of 100 nM; assay type: functional, tissue-based
Chain of Kappa-type opioid receptor (Cavia porcellus) (P41144 whole entry): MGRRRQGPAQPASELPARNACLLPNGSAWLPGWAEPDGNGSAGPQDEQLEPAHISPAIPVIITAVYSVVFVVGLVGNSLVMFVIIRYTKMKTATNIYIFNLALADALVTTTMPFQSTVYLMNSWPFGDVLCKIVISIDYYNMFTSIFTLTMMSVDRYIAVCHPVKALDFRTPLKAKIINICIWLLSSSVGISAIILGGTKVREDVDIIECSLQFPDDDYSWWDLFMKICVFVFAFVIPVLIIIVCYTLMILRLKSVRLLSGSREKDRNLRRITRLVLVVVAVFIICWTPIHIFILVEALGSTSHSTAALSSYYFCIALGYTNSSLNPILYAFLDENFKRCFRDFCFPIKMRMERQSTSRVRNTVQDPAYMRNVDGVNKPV
Summary of the method: (§2)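 Guinea pig ileum. Antagonist (nM, as stated on line) incubated 15 min before testing. Agonists: morphine (μ) and ethylketazocine (κ).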

[3] = target: Delta-type opioid receptor (Mus musculus) (UniProt P32300); assay: Antagonist potency was determined as the ratio of [antagonist] to (IC50 ratio-1) for opioid receptor delta 1; assay type: functional
Summary of the method: (§3)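 Ke (nM) = [antagonist]/(IC50 ratio − 1). IC50 ratio is agonist IC50 with antagonist over the control IC50 in the same preparation. Antagonist preincubated 15 min. Agonists: DADLE in mouse vas deferens (δ); morphine (μ) and ethylketazocine (κ) in guinea pig ileum. n ≥ 3.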

[4] = target: Mu-type opioid receptor (Cavia porcellus) (UniProt P97266); assay: Antagonist potency was determined as the ratio of [antagonist] to (IC50 ratio-1) for Opioid receptor mu 1; assay type: functional; summary of the method: as §3
Chain of Mu-type opioid receptor (Cavia porcellus) (P97266 whole entry): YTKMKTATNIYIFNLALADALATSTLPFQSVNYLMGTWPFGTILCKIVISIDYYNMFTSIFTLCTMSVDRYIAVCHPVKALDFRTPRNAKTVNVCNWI

[5] = target: Kappa-type opioid receptor (Cavia porcellus) (UniProt P41144); assay: Opioid receptor kappa antagonistic activity was measured by the displacement of ethylketazocine in the guinea pig ileum at a concentration of 100 nM; assay type: functional, tissue-based; summary of the method: as §2
[6] = target: Kappa-type opioid receptor (Cavia porcellus) (UniProt P41144); assay: Antagonist potency was determined as the ratio of [antagonist] to (IC50 ratio-1) for Opioid receptor kappa 1; assay type: functional; summary of the method: as §3
[7] = target: Mu-type opioid receptor (Cavia porcellus) (UniProt P97266); assay: Opioid receptor mu 1 antagonistic activity was measured by the displacement of morphine in the guinea pig ileum at a concentration of 100 nM; assay type: functional, tissue-based; summary of the method: as §2
[8] = target: Delta-type opioid receptor (Mus musculus) (UniProt P32300); assay: Opioid receptor delta antagonistic activity was measured by the displacement of DADLE in the mouse vas deferens at tha concentration of 200 nM; assay type: functional; summary of the method: as §1
[9] = target: Opioid receptors; delta & kappa (Homo sapiens) (UniProt P41145+P41143); assay: Selectivity ratio was determined from Ke value of Opioid receptor kappa 1 and Opioid receptor delta 1; assay type: protein assay; conditions: Cavia porcellus
Chain of Opioid receptors; delta & kappa (Homo sapiens) (P41143 whole entry, looked up): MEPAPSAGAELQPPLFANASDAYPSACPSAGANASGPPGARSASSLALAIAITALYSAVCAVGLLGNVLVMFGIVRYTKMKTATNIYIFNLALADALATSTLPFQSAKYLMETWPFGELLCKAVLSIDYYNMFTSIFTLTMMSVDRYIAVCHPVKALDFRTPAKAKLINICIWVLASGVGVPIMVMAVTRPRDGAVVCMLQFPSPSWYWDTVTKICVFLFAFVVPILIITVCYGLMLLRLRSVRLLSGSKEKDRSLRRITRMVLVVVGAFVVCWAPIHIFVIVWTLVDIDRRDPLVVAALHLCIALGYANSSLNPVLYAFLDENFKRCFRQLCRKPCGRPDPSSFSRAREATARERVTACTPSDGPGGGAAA
Chain of Opioid receptors; delta & kappa (Homo sapiens) (P41145 whole entry, looked up): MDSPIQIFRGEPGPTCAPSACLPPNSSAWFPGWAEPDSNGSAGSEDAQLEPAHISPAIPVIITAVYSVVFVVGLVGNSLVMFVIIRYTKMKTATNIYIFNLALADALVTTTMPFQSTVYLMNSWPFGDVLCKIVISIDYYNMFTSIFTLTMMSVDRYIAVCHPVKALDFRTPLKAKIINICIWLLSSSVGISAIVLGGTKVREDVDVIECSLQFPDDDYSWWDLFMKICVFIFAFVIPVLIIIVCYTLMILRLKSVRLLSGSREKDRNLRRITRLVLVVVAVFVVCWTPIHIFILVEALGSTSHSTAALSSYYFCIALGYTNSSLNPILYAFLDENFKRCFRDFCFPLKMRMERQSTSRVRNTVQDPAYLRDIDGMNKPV
Summary of the method: (§4)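 Ratios of Ke values, μ/δ or κ/δ. Each Ke = [antagonist]/(IC50 ratio − 1). δ from DADLE in mouse vas deferens; μ (morphine) and κ (ethylketazocine) in guinea pig ileum. 15 min antagonist preincubation, n ≥ 3.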

[10] = target: Opioid receptors; mu & delta (Homo sapiens) (UniProt P41143+P35372); assay: Selectivity ratio was determined from Ke value of Opioid receptor mu 1 and Opioid receptor delta 1; assay type: protein assay; conditions: Cavia porcellus; summary of the method: as §4
Chain of Opioid receptors; mu & delta (Homo sapiens) (P35372 whole entry, looked up): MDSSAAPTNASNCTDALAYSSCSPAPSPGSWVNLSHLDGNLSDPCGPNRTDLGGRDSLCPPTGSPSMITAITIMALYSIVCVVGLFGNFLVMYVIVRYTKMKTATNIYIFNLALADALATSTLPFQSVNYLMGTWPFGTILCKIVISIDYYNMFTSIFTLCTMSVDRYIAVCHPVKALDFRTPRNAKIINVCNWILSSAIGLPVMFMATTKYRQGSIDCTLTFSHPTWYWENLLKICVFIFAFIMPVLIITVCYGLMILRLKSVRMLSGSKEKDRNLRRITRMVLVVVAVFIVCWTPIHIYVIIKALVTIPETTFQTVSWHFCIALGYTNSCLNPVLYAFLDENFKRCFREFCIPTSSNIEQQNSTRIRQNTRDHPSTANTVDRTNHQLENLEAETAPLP
Chain of Opioid receptors; mu & delta (Homo sapiens) (P41143 whole entry, looked up): as the sequence (P41143 whole entry, looked up) above

[11] = target: Mu-type opioid receptor (Cavia porcellus) (UniProt P97266); assay: Opioid receptor mu antagonistic activity was measured by the displacement of morphine in the guinea pig ileum at a concentration of 100 nM; assay type: functional, tissue-based; summary of the method: as §2
[12] = target: Kappa-type opioid receptor (Cavia porcellus) (UniProt P41144); assay: Opioid receptor kappa 1 antagonistic activity was measured by the displacement of ethylketazocine in the guinea pig ileum at a concentration of 200 nM; assay type: functional, tissue-based; summary of the method: as §2
[13] = target: Mu-type opioid receptor (Cavia porcellus) (UniProt P97266); assay: Opioid receptor mu antagonistic activity was measured by the displacement of morphine in the guinea pig ileum at a concentration of 200 nM; assay type: functional, tissue-based; summary of the method: as §2
[14] = target: Kappa-type opioid receptor (Cavia porcellus) (UniProt P41144); assay: Opioid receptor kappa antagonistic activity was measured by the displacement of ethylketazocine in the guinea pig ileum at a concentration of 200 nM; assay type: functional, tissue-based; summary of the method: as §2
[15] = target: Mu-type opioid receptor (Cavia porcellus) (UniProt P97266); assay: Opioid receptor mu 1 antagonistic activity was measured by the displacement of morphine in the guinea pig ileum at a concentration of 200 nM; assay type: functional, tissue-based; summary of the method: as §2
Mu-type opioid receptor [16] = target: T1, Mu-type opioid receptor (Cavia porcellus, UniProt P97266); assay: Binding affinity was measured by the displacement of [3H]- DAMGO in guinea pig brain membrane of Opioid receptor mu 1; assay type: cell membranes
T1 sequence (P97266 whole entry): as the sequence (P97266 whole entry) above
Summary of the method: (§5)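 Radioligand displacement from guinea pig brain membranes, modified Werling method. μ sites: [3H]DAMGO. δ sites: [3H]DADLE with 1 μM DAMGO. κ sites: [3H]ethylketazocine with 1 μM DAMGO.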

[17] = target: T2, Kappa-type opioid receptor (Cavia porcellus, UniProt P41144); assay: Binding affinity was measured by the displacement of [3H]- EK in guinea pig brain membrane of Opioid receptor kappa 1; assay type: cell membranes; summary of the method: as §5
T2 sequence (P41144 whole entry): as the sequence (P41144 whole entry) above

[18] = target: T2, Kappa-type opioid receptor; assay: Binding affinity was measured by the displacement of [3H]- EK in guinea pig brain membrane of opioid receptor kappa; assay type: cell membranes; summary of the method: as §5
Mu-type opioid receptor [19] = target: T1, Mu-type opioid receptor; assay: Binding affinity was measured by the displacement of [3H]- DAMGO in guinea pig brain membrane of opioid receptor mu; assay type: cell membranes; summary of the method: as §5
[20] = target: Mu-type opioid receptor (Cavia porcellus) (UniProt P97266); conditions: Ileum, 200 nM
[21] = target: Delta-type opioid receptor (Mus musculus) (UniProt P32300); assay: Opioid receptor delta 1 antagonistic activity was measured by the displacement of DADLE in the mouse vas deferens at a concentration of 100 nM; assay type: functional; summary of the method: as §1
[22] = target: Delta-type opioid receptor (Mus musculus) (UniProt P32300); assay: Opioid receptor delta antagonistic activity was measured by the displacement of DADLE in the mouse vas deferens at a concentration of 100 nM; assay type: functional; summary of the method: as §1

Chain of Delta-type opioid receptor (Mus musculus) (P32300 whole entry): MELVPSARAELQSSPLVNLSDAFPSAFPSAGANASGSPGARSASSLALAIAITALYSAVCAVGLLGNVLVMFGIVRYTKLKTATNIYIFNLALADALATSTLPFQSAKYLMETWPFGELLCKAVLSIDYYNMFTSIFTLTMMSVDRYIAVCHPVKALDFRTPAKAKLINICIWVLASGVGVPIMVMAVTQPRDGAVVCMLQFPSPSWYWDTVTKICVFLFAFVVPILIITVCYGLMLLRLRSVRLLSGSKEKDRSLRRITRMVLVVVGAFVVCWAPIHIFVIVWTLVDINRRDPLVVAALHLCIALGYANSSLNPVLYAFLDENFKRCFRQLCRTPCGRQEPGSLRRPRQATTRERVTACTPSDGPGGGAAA

With `COc1ccc2[nH]c3c(c2c1)C[C@@]1(O)[C@H]2Cc4ccc(O)c5c4[C@@]1(CCN2CC1CC1)[C@H]3O5` the IC50 ratio [1] was 53, the IC50 ratio [2] was 9.2 and the Ke [3] was 3.8 nM. For the same compound, the Ke [4] was over 63 nM, the IC50 ratio [5] was 9.2 and the Ke [6] was 12 nM. The IC50 ratio [7] was 2.6, the IC50 ratio [8] was 53 and the Selectivity ratio [9] was 3.2. The Selectivity ratio [10] was over 16 and the IC50 ratio [11] was 2.6.
`O=[N+]([O-])c1ccc2[nH]c3c(c2c1)C[C@@]1(O)[C@H]2Cc4ccc(O)c5c4[C@@]1(CCN2CC1CC1)[C@H]3O5` was tested, and the IC50 ratio [1] was 2.4, the IC50 ratio [12] was 1.2 and the Ke [3] was 146 nM. For the same compound, the IC50 ratio [13] was 1.9, the Ke [4] was over 230 nM and the IC50 ratio [14] was 1.2. The Ke [6] was over 870 nM, the IC50 ratio [15] was 1.9 and the IC50 ratio [8] was 2.4. It also gave a Selectivity ratio [9] of over 5.6 and a Selectivity ratio [10] of over 1.6.
`Oc1ccc2c3c1O[C@H]1c4[nH]c5ccc(F)cc5c4C[C@@]4(O)[C@@H](C2)N(CC2CC2)CC[C@]314` was tested, and the IC50 ratio [1] was 104, the IC50 ratio [12] was 6.3 and the Ki (Mu-type opioid receptor [16]) was 1.7 nM. It also gave a Ke [3] of 1.9 nM, a Ki [17] of 15 nM and a Ke [4] of 49 nM. It also gave a Ki [18] of 15 nM, an IC50 ratio [14] of 6.3 and a Ke [6] of 38 nM. For the same compound, the Ki (Mu-type opioid receptor [19]) was 1.7 nM, the IC50 ratio [15] was 5.1 and the IC50 ratio [8] was 104. For the same compound, the Selectivity ratio [9] was 19, the Selectivity ratio [10] was 25 and the IC50 ratio [20] was 5.1.
For `C=CCN1CC[C@]23c4c5ccc(O)c4O[C@H]2c2[nH]c4ccccc4c2C[C@@]3(O)[C@H]1C5`, the IC50 ratio [21] was 93, the IC50 ratio [2] was 2.2 and the Ki (Mu-type opioid receptor [16]) was 104 nM. The Ke [3] was 1.1 nM, the Ki [17] was 321 nM and the Ke [4] was over 714 nM. For the same compound, the Ki [18] was 321 nM, the IC50 ratio [5] was 2.2 and the Ke [6] was over 82 nM. The Ki (Mu-type opioid receptor [19]) was 104 nM, the IC50 ratio [7] was 1.1 and the IC50 ratio [22] was 93. The Selectivity ratio [9] was over 75, the Selectivity ratio [10] was over 655 and the IC50 ratio [11] was 1.1.
Compound `Cc1ccc2[nH]c3c(c2c1)C[C@@]1(O)[C@H]2Cc4ccc(O)c5c4[C@@]1(CCN2CC1CC1)[C@H]3O5` has an IC50 ratio [1] of 55.4, an IC50 ratio [2] of 1.4 and a Ke [3] of 3.7 nM. It also gave a Ke [4] of over 167 nM, an IC50 ratio [5] of 1.4 and a Ke [6] of over 250 nM. For the same compound, the IC50 ratio [7] was 1.6, the IC50 ratio [8] was 55.4 and the Selectivity ratio [9] was over 68. The Selectivity ratio [10] was over 45 and the IC50 ratio [11] was 1.6.
Work on `C=CCN(CC=C)[C@@H](Cc1ccc(O)cc1)C(=O)NC(C)(C)C(=O)NC(C)(C)C(=O)N[C@@H](Cc1ccccc1)C(=O)N[C@@H](CC(C)C)C(=O)O` ({Tyr(Nα,Nα-allyl2)}-[Aib][Aib]FL-OH) yielded an IC50 ratio [21] of 15.6, an IC50 ratio [2] of 0.8 and a Ki (Mu-type opioid receptor [16]) of over 1000 nM. For the same compound, the Ke [3] was 69 nM, the Ki [17] was over 1000 nM and the Ke [4] was over 1670 nM. It also gave a Ki [18] of over 1000 nM, an IC50 ratio [5] of 0.8 and a Ke [6] of over 1250 nM. The Ki (Mu-type opioid receptor [19]) was over 1000 nM, the IC50 ratio [7] was 0.6 and the IC50 ratio [22] was 15.6. It also gave a Selectivity ratio [9] of over 18, a Selectivity ratio [10] of over 24 and an IC50 ratio [11] of 0.6.
